Source: ChEMBL document CHEMBL1150377, “Design of antiangiogenic hypoxic cell radiosensitizers: 2-nitroimidazoles containing a 2-aminomethylene-4-cyclopentene-1,3-dione moiety” (Bioorg Med Chem, 2008)

Experiments:
[1] = molecular target: 72 kDa type IV collagenase (Homo sapiens, UniProt P08253); experiment: Inhibition of human bowes melanoma cell MMP2
[2] = molecular target: Matrix metalloproteinase-9 (Bos taurus, UniProt P52176); experiment: Inhibition of bovine arterial endothelial cell MMP9; assay type: cell-based
Gallus gallus = species: Gallus gallus; experiment: Antiangiogenic activity in chick embryo chorioallantoic membrane assessed as number of eggs showing 3 mm avascular zone at 100 ug relative to control; assay type: functional, tissue-based
In short: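 Chick CAM assay on 4-day-old embryos in shell; 10 µL sample in 1% methyl cellulose/0.9% NaCl applied inside a ring on the CAM, 48 h at 37.6 °C, then fat emulsion injected to show vessels. Six eggs per group, repeated more than three times. Inhibition (%) = eggs with ≥3 mm avascular zone around ring / eggs in group ×100.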

[3] = Radiosensitizing activity in mouse EMT6/KU cells assessed as enhancement ratio reducing surviving fraction of cells at […] after 5 to 7 days; assay type: functional
In short: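 They were then irradiated with 6 MV X-rays at 2.0 Gy/min, replated, and scored for colonies after 5–7 days. Survival curves were least-squares fitted. ER is the ratio of radiation doses giving 1% survival.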

[4] = molecular target: Epidermal growth factor receptor (Homo sapiens, UniProt P00533); experiment: Inhibition of human A431 cell EGFRK assessed as 32P phosphorylation by scintillation counter; assay type: cell-based; settings: a-431
In short: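 Solubilized A431 cell lysate, debris removed, incubated with or without EGF for 30 min at 25 °C. Reaction started with [γ-³²P]ATP, 10 min at 0 °C. After stopping and washing, receptor phosphorylation measured as ³²P by scintillation counting.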

[5] = molecular target: Vascular endothelial growth factor receptor 1 (Homo sapiens, UniProt P17948); experiment: Inhibition of Flt1 expressed in mouse NIH3T3 cells by autoradiography; assay type: cell-based
[6] = Radiosensitizing activity in mouse EMT6/KU cells assessed as enhancement ratio reducing surviving fraction of cells at 1 mM after 5 to 7 days; assay type: functional
In short: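 EMT6/KU cells at 2×10⁶ cells/mL in drug-containing MEM in glass tubes, made hypoxic with 95% N₂/5% CO₂ for 60 min. Irradiated with 6 MV X-rays at 2.0 Gy/min, then plated. After 5–7 days replated for colony formation. Survival curves fitted by least squares; ER = ratio of radiation doses giving 1% survival.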

Chain of Matrix metalloproteinase-9 (P52176 whole entry): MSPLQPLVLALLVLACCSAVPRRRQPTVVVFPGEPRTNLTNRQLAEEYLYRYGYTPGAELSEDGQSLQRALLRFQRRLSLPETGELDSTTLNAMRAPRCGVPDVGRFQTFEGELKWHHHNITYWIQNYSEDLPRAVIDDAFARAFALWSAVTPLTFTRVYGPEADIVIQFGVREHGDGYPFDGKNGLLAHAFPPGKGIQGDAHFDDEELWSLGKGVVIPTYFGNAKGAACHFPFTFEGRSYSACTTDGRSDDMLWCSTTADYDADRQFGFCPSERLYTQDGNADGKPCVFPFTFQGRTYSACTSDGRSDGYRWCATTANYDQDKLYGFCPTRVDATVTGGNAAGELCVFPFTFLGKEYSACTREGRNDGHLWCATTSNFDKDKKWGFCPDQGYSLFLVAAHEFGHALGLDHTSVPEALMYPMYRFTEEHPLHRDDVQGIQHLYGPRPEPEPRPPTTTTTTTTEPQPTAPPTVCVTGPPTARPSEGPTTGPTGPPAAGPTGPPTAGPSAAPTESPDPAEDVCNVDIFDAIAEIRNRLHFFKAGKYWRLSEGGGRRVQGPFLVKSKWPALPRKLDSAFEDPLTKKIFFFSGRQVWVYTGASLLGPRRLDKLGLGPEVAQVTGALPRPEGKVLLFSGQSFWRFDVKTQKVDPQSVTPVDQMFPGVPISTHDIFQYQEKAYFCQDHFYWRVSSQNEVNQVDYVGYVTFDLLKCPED
Chain of 72 kDa type IV collagenase (P08253 whole entry): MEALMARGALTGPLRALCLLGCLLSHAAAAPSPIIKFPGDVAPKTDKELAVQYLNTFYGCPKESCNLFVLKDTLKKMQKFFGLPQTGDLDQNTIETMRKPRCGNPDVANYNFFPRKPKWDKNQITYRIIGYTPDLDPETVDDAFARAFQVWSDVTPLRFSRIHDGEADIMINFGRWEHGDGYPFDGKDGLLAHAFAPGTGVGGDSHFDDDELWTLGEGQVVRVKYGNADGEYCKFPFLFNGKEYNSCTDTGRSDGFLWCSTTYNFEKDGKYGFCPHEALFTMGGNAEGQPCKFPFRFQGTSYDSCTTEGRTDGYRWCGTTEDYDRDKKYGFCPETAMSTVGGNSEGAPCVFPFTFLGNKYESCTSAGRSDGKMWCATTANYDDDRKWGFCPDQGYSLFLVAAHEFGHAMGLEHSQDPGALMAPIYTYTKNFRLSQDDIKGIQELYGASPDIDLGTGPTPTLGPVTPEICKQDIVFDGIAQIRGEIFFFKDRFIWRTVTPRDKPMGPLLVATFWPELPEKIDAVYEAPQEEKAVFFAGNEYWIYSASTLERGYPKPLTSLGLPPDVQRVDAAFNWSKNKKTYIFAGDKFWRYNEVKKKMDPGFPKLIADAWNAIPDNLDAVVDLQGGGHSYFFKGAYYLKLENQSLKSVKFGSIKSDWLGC
Chain of Epidermal growth factor receptor (P00533 whole entry): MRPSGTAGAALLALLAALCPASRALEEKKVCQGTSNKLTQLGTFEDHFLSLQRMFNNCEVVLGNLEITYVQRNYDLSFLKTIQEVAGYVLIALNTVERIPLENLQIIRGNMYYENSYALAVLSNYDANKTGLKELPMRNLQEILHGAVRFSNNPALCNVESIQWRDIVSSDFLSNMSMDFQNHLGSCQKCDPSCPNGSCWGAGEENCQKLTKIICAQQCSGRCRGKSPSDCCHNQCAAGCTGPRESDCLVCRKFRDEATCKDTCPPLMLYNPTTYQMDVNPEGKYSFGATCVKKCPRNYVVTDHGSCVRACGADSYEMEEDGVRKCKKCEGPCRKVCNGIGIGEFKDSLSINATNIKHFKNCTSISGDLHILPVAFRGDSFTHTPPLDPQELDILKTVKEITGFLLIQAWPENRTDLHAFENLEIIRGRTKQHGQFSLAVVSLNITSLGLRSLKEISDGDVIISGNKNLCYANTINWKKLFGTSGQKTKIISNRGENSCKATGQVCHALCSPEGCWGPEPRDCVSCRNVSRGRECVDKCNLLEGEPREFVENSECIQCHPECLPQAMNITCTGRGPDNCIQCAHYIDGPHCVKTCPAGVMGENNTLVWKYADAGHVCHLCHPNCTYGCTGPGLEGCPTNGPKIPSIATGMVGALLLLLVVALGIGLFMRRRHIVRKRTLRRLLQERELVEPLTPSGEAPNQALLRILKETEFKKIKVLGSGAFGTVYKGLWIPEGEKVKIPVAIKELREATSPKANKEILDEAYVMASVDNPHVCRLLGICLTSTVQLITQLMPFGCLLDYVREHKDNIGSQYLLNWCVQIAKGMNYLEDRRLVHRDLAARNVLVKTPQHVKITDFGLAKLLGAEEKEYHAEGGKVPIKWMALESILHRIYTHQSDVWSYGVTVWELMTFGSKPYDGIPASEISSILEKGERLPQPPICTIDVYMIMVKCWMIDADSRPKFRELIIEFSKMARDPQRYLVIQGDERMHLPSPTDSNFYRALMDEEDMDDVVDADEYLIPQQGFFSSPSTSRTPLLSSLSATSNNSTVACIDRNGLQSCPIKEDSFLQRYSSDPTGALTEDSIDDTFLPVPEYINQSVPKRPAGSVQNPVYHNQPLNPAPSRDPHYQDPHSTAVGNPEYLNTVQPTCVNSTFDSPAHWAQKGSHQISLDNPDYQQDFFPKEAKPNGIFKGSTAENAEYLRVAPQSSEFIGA
Chain of Vascular endothelial growth factor receptor 1 (P17948 whole entry): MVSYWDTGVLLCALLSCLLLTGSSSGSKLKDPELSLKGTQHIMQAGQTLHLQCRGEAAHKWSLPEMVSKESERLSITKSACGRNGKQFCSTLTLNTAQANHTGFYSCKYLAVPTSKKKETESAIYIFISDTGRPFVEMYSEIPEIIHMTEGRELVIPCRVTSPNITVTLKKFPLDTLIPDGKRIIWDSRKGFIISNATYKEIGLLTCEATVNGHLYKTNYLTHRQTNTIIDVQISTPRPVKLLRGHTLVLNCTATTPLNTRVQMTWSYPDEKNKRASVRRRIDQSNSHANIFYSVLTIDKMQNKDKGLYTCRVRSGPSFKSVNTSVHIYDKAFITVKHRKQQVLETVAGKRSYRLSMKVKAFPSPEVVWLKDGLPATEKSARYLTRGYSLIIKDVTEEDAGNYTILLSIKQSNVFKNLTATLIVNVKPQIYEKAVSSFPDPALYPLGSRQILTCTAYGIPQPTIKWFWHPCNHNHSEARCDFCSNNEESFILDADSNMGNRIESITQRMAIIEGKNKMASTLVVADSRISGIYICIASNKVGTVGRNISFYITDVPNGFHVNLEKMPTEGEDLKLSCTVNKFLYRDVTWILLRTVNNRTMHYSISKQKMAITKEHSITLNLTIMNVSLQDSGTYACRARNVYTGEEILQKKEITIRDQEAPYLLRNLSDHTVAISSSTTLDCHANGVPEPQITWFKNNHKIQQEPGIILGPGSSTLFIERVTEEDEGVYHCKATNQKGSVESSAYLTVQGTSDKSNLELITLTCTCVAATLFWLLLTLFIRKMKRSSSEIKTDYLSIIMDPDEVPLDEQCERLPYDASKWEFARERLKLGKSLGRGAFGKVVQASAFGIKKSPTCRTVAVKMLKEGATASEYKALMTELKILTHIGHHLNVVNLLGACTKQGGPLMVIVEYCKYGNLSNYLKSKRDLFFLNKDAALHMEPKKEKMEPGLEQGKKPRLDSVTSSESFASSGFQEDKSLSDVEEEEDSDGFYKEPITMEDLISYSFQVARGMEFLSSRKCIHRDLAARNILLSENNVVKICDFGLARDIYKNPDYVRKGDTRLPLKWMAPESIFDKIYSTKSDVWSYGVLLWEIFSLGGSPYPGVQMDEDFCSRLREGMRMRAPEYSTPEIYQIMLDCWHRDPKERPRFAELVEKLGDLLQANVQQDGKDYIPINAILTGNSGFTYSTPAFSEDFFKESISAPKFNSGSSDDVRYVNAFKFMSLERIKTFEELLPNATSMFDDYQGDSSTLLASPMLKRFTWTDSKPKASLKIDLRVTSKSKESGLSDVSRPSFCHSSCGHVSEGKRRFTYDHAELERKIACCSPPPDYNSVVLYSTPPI

| Structure (SMILES) | IC50 [1] | IC50 [2] | IC50 [4] | IC50 [5] | inhibition (Gallus gallus) | Ratio [3] | Ratio [6] |
| --- | --- | --- | --- | --- | --- | --- | --- |
| COC[C@H](Cn1ccnc1[N+](=O)[O-])OC(=O)c1ccc(NC(=O)C(F)(F)F)cc1 | > 240 µM⁻¹ | > 240 µM⁻¹ | – | – | 83% | 1.84 | – |
| COC[C@H](Cn1ccnc1[N+](=O)[O-])OC(=O)c1ccc(NC=C2C(=O)C=CC2=O)cc1 | – | – | 23 µM⁻¹ | – | – | – | – |
| COC[C@@H](Cn1ccnc1[N+](=O)[O-])OC(=O)c1ccc(NC(=O)C(F)(F)F)cc1 | > 240 µM⁻¹ | > 240 µM⁻¹ | – | – | 43% | 2.02 | – |
| O=C(Cn1ccnc1[N+](=O)[O-])NCCO [ETANIDAZOLE] | – | – | – | – | – | – | 1.72 |

More lines, main results first:

| IC50 [1] | IC50 [2] | IC50 [4] | IC50 [5] | Structure (SMILES) | inhibition (Gallus gallus) | Ratio [3] | Ratio [6] |
| --- | --- | --- | --- | --- | --- | --- | --- |
| 183 µM⁻¹ | 103 µM⁻¹ | 18.4 µM⁻¹ | 184 µM⁻¹ | CC(C)(C)c1ccc(OC[C@H](Cn2ccnc2[N+](=O)[O-])OC(=O)c2ccc(NC=C3C(=O)C=CC3=O)cc2)cc1 | – | – | – |
| – | 67 µM⁻¹ | 1.8 µM⁻¹ | 18.4 µM⁻¹ | CC(C)(C)c1ccc(OC[C@@H](Cn2ccnc2[N+](=O)[O-])OC(=O)c2ccc(NC=C3C(=O)C=CC3=O)cc2)cc1 | – | – | – |
| 24 µM⁻¹ | 53 µM⁻¹ | – | 23.4 µM⁻¹ | COC[C@@H](Cn1ccnc1[N+](=O)[O-])OC(=O)c1ccc(NC=C2C(=O)C=CC2=O)cc1 | – | – | – |
